# Source: ChEMBL document CHEMBL1909595, “Characterization of a novel and selective CB1 antagonist as a radioligand for receptor occupancy studies” (Bioorg Med Chem Lett, 2011)
# Tests used:
# [1] = tested on: Rattus norvegicus; assay: Ex vivo receptor occupancy of CB1 receptor in Sprague-Dawley rat at 0.1 mg/kg, po measured 6 hrs post dose; assay type: functional
# How it was run: (§1)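 Male Sprague-Dawley rats were dosed p.o. (0.03–30 mg/kg, vehicle 10% DMAC/cremophor/ethanol, 2 ml/kg) 1 h before the dark cycle. Brains were taken 6 h post-dose, three per group, frozen and cut into 20 µm cryosections. Sections pre-incubated 30 s, then 6 min with 40 nM [3H]BMS-725519 in chilled HEPES buffer. Nonspecific binding by 5 µM unlabelled BMS-725519. Three 30 s washes. Cerebellar density measured by phosphor imaging (DLU/mm², background-subtracted); occupancy expressed relative to vehicle specific binding.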
# [2] = tested on: Rattus norvegicus; assay: Antiobesity activity in Sprague-Dawley rat assessed as reduction in food intake at 10 mg/kg, po measured after 20 hrs; assay type: functional; set-up: scale not given: the % may be the effect or the level left
# How it was run: (§2)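 Male Sprague-Dawley rats, six per group, trained to bar-press for food pellets in operant chambers. Dosed p.o. in 10% DMAC/10% EtOH/10% Cremophor/70% water at 2 ml/kg. Two 20 h sessions starting at dark-cycle onset, 4 h apart. The first session was the baseline used to balance groups. Pellets counted at 1, 2, 4, 8, 12 and 20 h after lock-out. One-way ANOVA with Fisher PLSD.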
# [3] = tested on: Rattus norvegicus; assay: Antiobesity activity in Sprague-Dawley rat assessed as reduction in food intake at 0.3 mg/kg, po measured after 20 hrs; assay type: functional; set-up: scale not given: the % may be the effect or the level left; how it was run: as §2
# [4] = tested on: Plasma; assay: Free plasma concentration in Sprague-Dawley rat at 0.3 mg/kg, po measured 6 hrs post dose; assay type: ADME, organism-based; set-up: dose 0.3 mg/kg, route oral; settings: in vivo
# [5] = tested on: Rattus norvegicus; assay: Antiobesity activity in Sprague-Dawley rat assessed as reduction in food intake at 0.1 mg/kg, po measured after 20 hrs; assay type: functional; set-up: scale not given: the % may be the effect or the level left; how it was run: as §2
# [6] = tested on: Rattus norvegicus; assay: Ex vivo receptor occupancy of CB1 receptor in Sprague-Dawley rat at 0.03 mg/kg, po measured 6 hrs post dose; assay type: functional; how it was run: as §1
# [7] = molecular target: T1, Cannabinoid receptor 1 (Homo sapiens, UniProt P21554); assay: Displacement of [3H]-SR-141716 from human CB1 receptor
# [8] = molecular target: Cannabinoid receptor 2 (Homo sapiens, UniProt P34972); assay: Displacement of [3H]-CP55940 from human CB2 receptor
# [9] = tested on: Rattus norvegicus; assay: Ex vivo receptor occupancy of CB1 receptor in Sprague-Dawley rat at 10 mg/kg, po measured 6 hrs post dose; assay type: functional; how it was run: as §1
# [10] = molecular target: T2, Cannabinoid receptor 1 (Rattus norvegicus, UniProt P20272); assay: Displacement of [3H]BMS-725519 from rat brain CB1 receptor after 45 mins by autoradiography
# [11] = tested on: Plasma; assay: Free plasma concentration in Sprague-Dawley rat at 30 mg/kg, po measured 6 hrs post dose; assay type: ADME, organism-based; set-up: dose 30 mg/kg, route oral; settings: in vivo
# [12] = Protein binding in human; assay type: ADME
# [13] = tested on: Rattus norvegicus; assay: Ex vivo receptor occupancy of CB1 receptor in Sprague-Dawley rat at 0.3 mg/kg, po measured 6 hrs post dose; assay type: functional; how it was run: as §1
# [14] = tested on: Plasma; assay: Free plasma concentration in Sprague-Dawley rat at 1 mg/kg, po measured 6 hrs post dose; assay type: ADME, organism-based; set-up: dose 1 mg/kg, route oral; settings: in vivo
# [15] = tested on: Rattus norvegicus; assay: Ex vivo receptor occupancy of CB1 receptor in Sprague-Dawley rat at 3 mg/kg, po measured 6 hrs post dose; assay type: functional; how it was run: as §1
# [16] = tested on: Plasma; assay: Free plasma concentration in Sprague-Dawley rat at 3 mg/kg, po measured 6 hrs post dose; assay type: ADME, organism-based; set-up: dose 3 mg/kg, route oral; settings: in vivo
# [17] = tested on: Rattus norvegicus; assay: Ex vivo receptor occupancy of CB1 receptor in Sprague-Dawley rat at 30 mg/kg, po measured 6 hrs post dose; assay type: functional; how it was run: as §1
# [18] = molecular target: T2, Cannabinoid receptor 1; assay: Displacement of [3H]-SR-141716 from rat CB1 receptor
# [19] = tested on: Rattus norvegicus; assay: Ex vivo receptor occupancy of CB1 receptor in Sprague-Dawley rat at 1 mg/kg, po measured 6 hrs post dose; assay type: functional; how it was run: as §1
# [20] = tested on: Plasma; assay: Free plasma concentration in Sprague-Dawley rat at 0.1 mg/kg, po measured 6 hrs post dose; assay type: ADME, organism-based; set-up: dose 0.1 mg/kg, route oral; settings: in vivo
# [21] = tested on: Rattus norvegicus; assay: Antiobesity activity in Sprague-Dawley rat assessed as reduction in food intake at 0.03 mg/kg, po measured after 20 hrs; assay type: functional; set-up: scale not given: the % may be the effect or the level left; how it was run: as §2
# [22] = tested on: Plasma; assay: Free plasma concentration in Sprague-Dawley rat at 10 mg/kg, po measured 6 hrs post dose; assay type: ADME, organism-based; set-up: dose 10 mg/kg, route oral; settings: in vivo
# [23] = tested on: Rattus norvegicus; assay: Antiobesity activity in Sprague-Dawley rat assessed as reduction in food intake at 30 mg/kg, po measured after 20 hrs; assay type: functional; set-up: scale not given: the % may be the effect or the level left; how it was run: as §2
# [24] = tested on: Rattus norvegicus; assay: Antiobesity activity in Sprague-Dawley rat assessed as reduction in food intake at 1 mg/kg, po measured after 20 hrs; assay type: functional; set-up: scale not given: the % may be the effect or the level left; how it was run: as §2
# [25] = tested on: Rattus norvegicus; assay: Antiobesity activity in Sprague-Dawley rat assessed as reduction in food intake at 3 mg/kg, po measured after 20 hrs; assay type: functional; set-up: scale not given: the % may be the effect or the level left; how it was run: as §2
# [26] = tested on: Plasma; assay: Free plasma concentration in Sprague-Dawley rat at 0.03 mg/kg, po measured 6 hrs post dose; assay type: ADME, organism-based; set-up: dose 0.03 mg/kg, route oral; settings: in vivo
# [27] = molecular target: T2, Cannabinoid receptor 1; assay: Binding affinity to rat brain CB1 receptor after 90 mins by scintillation counting
# How it was run: (§3)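 Rat whole-brain or CHO (human CB1) membranes were homogenized in 10 mM HEPES/1 mM EGTA pH 7.4 with protease inhibitors, DTT and sucrose. Centrifuged at 1000 g, then the pellet was taken at 100,000 g and resuspended in 20 mM HEPES, 1 mM EGTA, 1 mM DTT, 1 mM MgCl2. Saturation with increasing [3H]BMS-725519; nonspecific binding by cold BMS-725519. 90 min at room temperature, GF/B filtration, scintillation counting. Kd and Bmax derived.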
# [28] = molecular target: T1, Cannabinoid receptor 1; assay: Binding affinity to human CB1 receptor expressed in CHO cells after 90 mins by scintillation counting; assay type: cell-based; how it was run: as §3
# [29] = tested on: Brain; assay: Drug uptake in brain of CB1 receptor knockout mouse at 10 uM; assay type: ADME, tissue-based; settings: in vivo
# [30] = tested on: Brain; assay: Drug uptake in brain of mouse expressing CB1 receptor at 10 uM; assay type: ADME, tissue-based; settings: in vivo
# T2 sequence (P20272 whole entry): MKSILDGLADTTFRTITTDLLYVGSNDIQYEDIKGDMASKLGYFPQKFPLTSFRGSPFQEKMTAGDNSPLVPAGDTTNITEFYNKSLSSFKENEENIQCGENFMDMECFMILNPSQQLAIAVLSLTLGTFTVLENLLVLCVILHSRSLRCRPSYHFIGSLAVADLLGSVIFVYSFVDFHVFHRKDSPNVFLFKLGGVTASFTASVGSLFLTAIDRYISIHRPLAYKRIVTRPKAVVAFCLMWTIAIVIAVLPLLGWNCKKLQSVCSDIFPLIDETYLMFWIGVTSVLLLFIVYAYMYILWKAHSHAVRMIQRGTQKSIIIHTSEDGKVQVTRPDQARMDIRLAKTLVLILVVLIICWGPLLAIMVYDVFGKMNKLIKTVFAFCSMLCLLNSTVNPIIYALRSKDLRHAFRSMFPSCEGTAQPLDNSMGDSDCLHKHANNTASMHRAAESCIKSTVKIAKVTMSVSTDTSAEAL
# T1 sequence (P21554 whole entry): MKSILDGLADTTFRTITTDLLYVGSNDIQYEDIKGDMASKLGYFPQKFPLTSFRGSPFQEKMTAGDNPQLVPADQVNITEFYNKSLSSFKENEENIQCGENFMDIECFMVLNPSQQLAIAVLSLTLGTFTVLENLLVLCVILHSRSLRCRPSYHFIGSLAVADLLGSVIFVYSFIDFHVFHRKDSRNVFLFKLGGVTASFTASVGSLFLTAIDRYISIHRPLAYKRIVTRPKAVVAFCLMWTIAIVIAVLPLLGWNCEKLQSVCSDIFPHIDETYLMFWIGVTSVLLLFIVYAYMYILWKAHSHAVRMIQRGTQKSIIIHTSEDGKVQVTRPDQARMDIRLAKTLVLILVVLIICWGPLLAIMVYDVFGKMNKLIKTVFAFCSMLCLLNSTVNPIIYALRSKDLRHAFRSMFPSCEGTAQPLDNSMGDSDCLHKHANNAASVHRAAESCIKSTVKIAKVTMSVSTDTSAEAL
# Chain of Cannabinoid receptor 2 (P34972 whole entry): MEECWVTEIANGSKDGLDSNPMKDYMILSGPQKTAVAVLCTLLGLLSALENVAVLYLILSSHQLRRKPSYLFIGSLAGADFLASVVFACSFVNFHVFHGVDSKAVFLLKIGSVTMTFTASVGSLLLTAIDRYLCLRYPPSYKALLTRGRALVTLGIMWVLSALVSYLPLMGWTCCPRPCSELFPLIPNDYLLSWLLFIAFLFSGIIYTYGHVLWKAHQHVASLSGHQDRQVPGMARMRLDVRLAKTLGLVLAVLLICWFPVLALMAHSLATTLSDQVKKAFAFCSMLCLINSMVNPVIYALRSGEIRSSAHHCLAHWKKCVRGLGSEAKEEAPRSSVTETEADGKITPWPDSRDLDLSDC
smiles,measurement,setting,value
O=c1n(Cc2ccc(C(F)(F)F)nc2)nc2c(-c3ccncc3)c(-c3ccc(Cl)cc3)cnn12,Activity,[1],14.3%
same,Activity,[2],67.4%
same,Activity,[3],22.3%
same,Cp(f),[4],15.3 nM
same,Activity,[5],0%
same,Activity,[6],12.7%
same,Kd,[7],4.6 nM
same,Kd,[8],> 10000 nM
same,Activity,[9],64.5%
same,IC50,[10],37 nM
same,Cp(f),[11],1047 nM
same,fraction unbound,[12],0.05
same,Activity,[13],20.6%
same,Cp(f),[14],49.4 nM
same,Activity,[15],55.6%
same,Cp(f),[16],112 nM
same,Activity,[17],74.1%
same,Kd,[18],12.4 nM
same,Activity,[19],29.8%
same,Cp(f),[20],5.4 nM
same,Activity,[21],0%
same,Cp(f),[22],531 nM
same,Activity,[23],72.5%
same,Activity,[24],23.7%
same,Activity,[25],41.5%
same,Cp(f),[26],1.5 nM
[3H]c1cc(-c2cnn3c(=O)n(Cc4ccc(C(F)(F)F)nc4[3H])nc3c2-c2ccncc2)ccc1Cl,Kd,[27],29.1 nM
same,Kd,[28],3.95 nM
same,Drug uptake,[29],Not Active
same,Drug uptake,[30],Active
